LEDGF integ inh – blocks HIV-1 LEDGF/p75-dependent DNA integration | 370,000 compounds, 0.64% hits | inhibition, % at 3.7 µM | TR-FRET IN-LEDGF/p75 DNA integration, Eu/Cy5;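 active = inhibition above the screen-wide mean plus 3 SD, cut at about 13% in these data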;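 also: signal is the Cy5 over europium emission ratio at 671 and 618 nm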
MBD2 inh – MBD2-methylated oligo binding inhibition; Q9UBB5; TR-FRET, MBD2 binding to methylated oligonucleotide; inhibition, % at 4.4 µM; 370,000 compounds, 0.31% hits; in the data active = inhibition above about 13%
Target sequence (Q9UBB5 whole entry, looked up): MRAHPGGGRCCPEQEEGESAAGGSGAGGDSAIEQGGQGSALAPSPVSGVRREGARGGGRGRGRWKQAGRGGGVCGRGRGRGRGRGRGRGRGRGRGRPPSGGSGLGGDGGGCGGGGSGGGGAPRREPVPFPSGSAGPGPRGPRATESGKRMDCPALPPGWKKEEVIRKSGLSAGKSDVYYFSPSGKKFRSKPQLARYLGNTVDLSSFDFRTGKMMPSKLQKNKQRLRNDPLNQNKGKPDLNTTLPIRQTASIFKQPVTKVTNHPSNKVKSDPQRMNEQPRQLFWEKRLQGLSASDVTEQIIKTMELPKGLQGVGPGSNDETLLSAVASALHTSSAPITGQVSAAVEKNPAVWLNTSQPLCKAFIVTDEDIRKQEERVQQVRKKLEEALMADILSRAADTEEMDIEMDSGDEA
TDP2 inh – TDP2 (human) inhibition, absorbance primary screen; O95551; recombinant TDP2, T5PNP hydrolysis, p-nitrophenol absorbance 415 nm; inhibition, % at 12.8 µM; 370,000 compounds, 0.34% hits; AID 720702;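 active = inhibition above the mean of all tested compounds plus 3 SD, set per campaign, cut at about 25% in these data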
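System – recombinant human TDP2 · Quantity – TDP2 enzyme at 120 nM final · Doses – single concentration, 12.8 µM nominal, with 1% DMSO · Incubation – 2 h at 37 °C · Measured by – epi absorbance of p-nitrophenol freed from T5PNP by hydrolysis · Read-out – % inhibition relative to enzyme-containing and enzyme-free wells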
UHRF1 MBD2 ctr – human UHRF1 methylated DNA binding inhibitors | Q96T88 | 370,000 compounds, 0.75% hits | inhibition, % at 4.4 µM | UHRF1 binding to methylated oligo, TR-FRET;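 also: UHRF1 SRA domain binding a hemimethylated CpG hairpin DNA probe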
UHRF1 DNA bind – counter-screen for MBD2 inhibitors: human UHRF1 methylated DNA binding inhibitors | shares compounds with MBD2 inh | UHRF1 binding to methylated oligonucleotide, TR-FRET | 1,000 compounds, 25% hits | inhibition, % at 4.4 µM;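 also: UHRF1 SRA domain binding a labeled hemimethylated CpG hairpin DNA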
MBD2 confirm – MBD2-DBD methyl-DNA binding inhibition, TR-FRET confirmation; shares compounds with MBD2 inh; TR-FRET MBD2-DBD binding to methylated oligonucleotide; 1,000 compounds, 26% hits; AID 720531; inhibition, % at 4.4 µM; in the data active = inhibition above about 14%
A number is an active result; – = inactive; · = not tested or not shown; ! = not confirmed by another sample. Compounds with a hit are over-represented: about 1.6% of the library has one in this group of screens. Rule as the data show it, unless noted: active = inhibition above about 21%; inactive = the rest.

SMILES	LEDGF integ inh	MBD2 inh	TDP2 inh	UHRF1 MBD2 ctr	UHRF1 DNA bind	MBD2 confirm
CCn1c(Cn2nnc(-c3ccccc3)n2)nnc1SCC(=O)Nc1ccc(N(C)C)cc1	–	–	–	–	·	·
O=C(Nc1ccc(Oc2cccc(C(F)(F)F)c2)nc1)c1ccccc1	–	–	–	–	·	·
O=C1c2ccccc2-c2cccnc21	–	16	–	–	–	–
COc1ccc2oc3cc(C)[n+]([O-])c(-c4ccc(Cl)cc4)c3c2c1	–	13	–	–	–	–
COc1ccc(C)cc1N(CC(=O)O)S(=O)(=O)c1ccc(C)cc1	–	–	–	–	·	·
O=C1c2ccccc2-c2nc3ccccc3nc21	–	–	–	–	·	·
N#Cc1cccc(NC(=O)c2cc(C3CCCCN3C(=O)c3ccc4c(c3)CCO4)on2)c1 (stereo not given)	–	53	–	–	–	–
COc1cccc(C(=O)Nc2ccc(Oc3cccc(C(F)(F)F)c3)nc2)c1	–	14	–	–	–	–
O=c1cc(-c2ccc(C3CCCCC3)cc2)[nH][nH]1	–	–	–	–	·	·
Cc1cc2[nH]c3c4ccccc4nc(C)c3c2cc1C	–	17	–	–	–	33
O=C(c1ccc(=O)[nH]c1)N1CCN(S(=O)(=O)c2ccc3ccccc3c2)CC1	–	–	–	–	·	·
Cc1ccc(-n2nnnc2CNC(=O)C2CC(=O)N(c3ccccc3)C2)cc1C (stereo not given)	–	–	–	–	·	·
O=C(c1ccc(N2CCOCC2)cc1[N+](=O)[O-])N1CCOCC1	–	13.9	–	–	–	–
COc1ccc(/C=C\c2nc(O)c([N+](=O)[O-])c(=O)[nH]2)cc1O	–	39	–	–	–	–
O=C(COC(=O)/C=C/c1cccc(F)c1)Nc1ccccc1-c1ccccc1	–	–	–	–	·	·
COC(=O)C1CCN(C(=O)COC(=O)c2ccc(N3CCCC3=O)cc2)CC1	–	14	–	–	–	–
Cc1cc(C)n(CCNC(=O)C2CCC(=O)N(CC3CCCCC3)C2)n1 (stereo not given)	–	–	–	–	·	·
Cc1[nH]c2ccc(C(=O)O)cc2c1C	–	–	–	–	·	·
O=c1[nH]c(/C=C/c2ccccn2)nc2ccccc12	–	–	–	–	·	·
O=C(C(=O)N1CCC(CNC(=O)c2cccnc2Cl)CC1)c1cc2ccccc2o1	–	–	–	–	·	·
CC(=O)Nc1ccc(S(=O)(=O)CC(=O)CS(=O)(=O)c2ccc(NC(C)=O)cc2)cc1	–	14.3	–	–	–	–
COc1ccc(OCCn2cc(/C=C(\C#N)C(=O)NCc3ccco3)c3ccccc32)cc1	–	–	–	–	·	·
Cc1cccc(C(=O)NC(=O)Nc2c(C)cc(C)nc2C)c1	–	13.7	–	24.3	–	–
O=C(CCNC(=O)c1ccco1)NCc1ccc(F)cc1	–	–	–	–	·	·
CC(=O)Nc1sc2c(c1-c1nc3ccccc3s1)CCCNC2	–	21	–	–	–	32
SMILES	LEDGF integ inh	MBD2 inh	TDP2 inh	UHRF1 MBD2 ctr	UHRF1 DNA bind	MBD2 confirm
CCCCNc1c(-c2ccc(OC)c(SC(C)CC)c2)nc2ccc(C)cn12 (stereo not given)	–	14!	–	–	–	–
CCN(CC)C(=S)NC(=O)c1ccc(F)cc1	–	27	–	–	–	–
COc1ccc2cc3cc(C(=O)Nc4ccc(F)cc4)sc3nc2c1	–	29	–	–	29	28
CN(Cc1cccnc1)C(=O)CNC(=O)c1ccc(Cl)cc1Cl	–	–	–	–	·	·
COC(CNC(=O)c1cn(C)c2ccc(S(=O)(=O)N(C)C3CCCCC3)cc2c1=O)OC	–	26	–	–	–	–
CCc1nc2ccc(C(=O)NCCc3ccccn3)cn2c1N(CC)Cc1cccc(Br)c1	–	–	–	–	·	·
COc1ccccc1CCNC(=O)CSc1nc2c([nH]1)c(=O)n(C)c(=O)n2C	–	–	–	–	·	·
O=c1cc(C2CCCCC2)[nH]c(=O)[nH]1	–	–	–	–	·	·
O=C(O)c1ccccc1C(=O)Nc1ccc(S(=O)(=O)Nc2nccs2)cc1	–	19	–	–	–	–
CCN(CC)C(=O)c1ccc2sc([C@H]3C[C@H](O)[C@@H](CO)O3)nc2c1	–	21	–	–	–	–
COC(=O)[C@@]1(C(C)C)N=C(c2cc(OC)c(OC)c(OC)c2)[C@]2(O1)C(=O)N(Cc1cn(Cc3ccccc3)nn1)c1ccc(F)cc12	–	14	–	–	–	–
C/C(=N\NC(=O)C1CCCN(S(=O)(=O)c2ccccc2)C1)c1ccccn1 (stereo not given)	–	15.9	–	–	–	–
CN(C)CCNc1ccc(CO)c2sc3ccc(O)cc3c(=O)c12	–	16	–	–	–	27
c1ccc(-n2nnc3ccccc32)cc1	–	–	–	–	·	·
CC(C)NS(=O)(=O)c1ccc(OCC(=O)N2CCCC2)c(Cl)c1	–	24	–	–	–	–
CC(=O)c1coc2c1cc(O)c1ccccc12	–	–	–	–	·	·
CN1C2=N[C@@H](c3ccccc3)CC(=O)N2/C(=C\c2ccccc2)[C@H]1c1ccccc1	–	22.0	–	31.2	–	–
CC(=O)N1CCN(c2ccccc2NC(=O)c2cccs2)CC1	–	–	–	–	·	·
Cc1ccc(C)c(NC(=O)Cn2nc(C)c3ccccc3c2=O)c1	–	17	–	–	–	–
Cc1cc(C=O)c(C)n1-c1cc(C(=O)O)cc(C(=O)O)c1	–	13.8	–	49.2	39.3	–
COC(=O)CCCNS(=O)(=O)c1ccc2ccccc2c1	–	–	–	–	·	·
CCN(c1ccccc1)S(=O)(=O)c1cc(C(=O)O)ccc1C	–	25	–	60	51	27
Cc1noc(C)c1COc1ccc(C(=O)OC(C)C(=O)Nc2ccc(S(=O)(=O)N3CCOCC3)cc2)cc1 (stereo not given)	–	–	–	–	·	·
COc1ccccc1CCNC(=O)CSc1nc(=O)[nH]c2c1CCC2	–	23.1	–	–	–	–
CCN(CC(=O)NC(C)(C)C)Cc1nc2c(Br)cc(Br)cc2c(=O)[nH]1	–	41	–	–	–	–
COC(=O)C1CCN(C(=O)CCn2nnc(-c3cccs3)n2)CC1	–	–	–	–	·	·
Cc1cccc(/C(N)=N/OC(=O)c2ccc(Br)o2)c1	–	–	–	–	·	·
Cc1ccc(S(=O)(=O)NNC(=O)c2ccncc2)cc1	–	23	–	–	–	–
CCCc1c(C)[nH]c2ccc(C(=O)O)cc2c1=S	–	25	–	77	38	23
CCOC(=O)N1CCN(C(=O)C[C@@H]2C[C@@]3(C(=O)OCC)CCCC=C3N(Cc3ccccc3)C2=O)CC1	–	–	–	–	·	·

Screening data: PubChem BioAssay, The Scripps Research Institute Molecular Screening Center
